{
  "source": "paper PMC3858840",
  "about": "(Journal of molecular biology, 2013)",
  "molecules": {"B1": {"name": "moesin-FERM: FERM domain of human moesin (residues 1–346), recombinant (protein)", "chain": "MPKTISVRVTTMDAELEFAIQPNTTGKQLFDQVVKTIGLREVWFFGLQYQDTKGFSTWLKLNKKVTAQDVRKESPLLFKFRAKFYPEDVSEELIQDITQRLFFLQVKEGILNDDIYCPPETAVLLASYAVQSKYGDFNKEVHKSGYLAGDKLLPQRVLEQHKLNKDQWEERIQVWHEEHRGMLREDAVLEYLKIAQDLEMYGVNYFSIKNKKGSELWLGVDALGLNIYEQNDRLTPKIGFPWSEIRNISFNDKKFVIKPIDKKAPDFVFYAPRLRINKRILALCMGNHELYMRRRKPDTIEVQQMKAQAREEKHQKQMERAMLENEKKKREMAEKEKEKIEREKEE"}},
  "key": {"[1]": {"tested_on": "CaM (calmodulin)", "assay": "Direct interaction between moesin-FERM and CaM", "assay_type": "binding", "details": "up to 10 µM moesin-FERM; 0.3 mM CaCl2; ex 340 nm"}, "[2]": {"tested_on": "TMR-CLS/POPC/POPS liposome", "assay_type": "binding, human", "details": "added alone, before moesin-FERM; 15% POPS/85% POPC; 0.3 mM CaCl2; 575 nm", "outline": "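TMR-CLS was extruded (400-nm filter) into 15% POPS/85% POPC liposomes at 1:1000 peptide:lipid and diluted to about 5 nM in 50 mM Tris–HCl, 150 mM NaCl, 0.3 mM CaCl₂, pH 7.4. Additions carried 5 nM liposome. First 3 µM Ca/CaM, then moesin-FERM (400 nM, then 100 nM steps). TMR emission was recorded continuously at 575 nm (excitation 542 nm).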"}},
  "data": [
    {"molecule": "B1", "values": [
      {"measurement": "change in IAEDANS fluorescence emission of IAEDANS-CaM", "setting": "[1]", "value": "little change in the IAEDANS fluorescence emission"},
      {"measurement": "change in TMR fluorescence of TMR-CLS/POPS liposome on addition", "setting": "[2]", "value": "decrease of TMR fluorescence emission"}
    ]}
  ]
}
